Laboratory results from paper PMC10139733 (Journal of drug delivery science and technology, 2023).
Structures can show the parent of a compound that is named as a salt.

Key:
[1] = Screening solubility of sorafenib in oils, surfactants and cosolvents; type: physicochemical; conditions: 37 °C, thermodynamic from solid
Caco-2 cells monolayer = assay: In vitro transport across the Caco-2 cells monolayer; type: in vitro ADME; conditions: 80 μg/mL equivalent drug, up to 240 min
In short: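 Caco-2 cells in RPMI with 10% FBS and 1% penicillin/streptomycin (37 °C, 5% CO2) seeded at 10 × 10⁴ cells/insert on Geltrex-coated 0.3 μm polycarbonate inserts, fed every 2 days for 21 days. Only monolayers with TEER > 300 Ω·cm² were used. Test compound was dispersed in medium and applied apically. Basolateral samples at 30–240 min were replaced with warm medium. Three inserts per time point; HPLC.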

Q: For CNC(=O)c1cc(Oc2ccc(NC(=O)Nc3ccc(Cl)c(C(F)(F)F)c3)cc2)ccn1 [sorafenib, Sorafenib tosylate], which solubility at 24 h ([1]; capmul MCM (oil), oil or lipid) is on record?
A: 5160 ± 800 µg/mL

Q: And the solubility at 24 h ([1]; captex 355 (oil), oil or lipid)?
A: 42.8 ± 7.6 µg/mL

Q: And the solubility at 24 h ([1]; carpyol 90 (oil), oil or lipid)?
A: 279 ± 6.5 µg/mL

Q: What about the solubility at 24 h ([1]; corn oil, oil or lipid) of the same molecule?
A: 53 ± 13.7 µg/mL

Q: And the solubility at 24 h ([1]; ethanol (cosolvent), organic solvent or mixture)?
A: 5800 ± 800 µg/mL

Q: And the solubility at 24 h ([1]; isopropyl myristate (oil), oil or lipid)?
A: 37.9 ± 7.2 µg/mL

Q: And the solubility at 24 h ([1]; labrafil M 1944 CS (oil), oil or lipid)?
A: 350 ± 50 µg/mL

Q: And the solubility at 24 h ([1]; labrafil M 2125 CS (oil), oil or lipid)?
A: 279 ± 44.9 µg/mL

Q: What about the solubility at 24 h ([1]; lauroglycol (oil), oil or lipid) of the same molecule?
A: 298 ± 184 µg/mL

Q: What about the solubility at 24 h ([1]; mineral oil, oil or lipid) of the same molecule?
A: 47.6 ± 25.2 µg/mL

Q: And the solubility at 24 h ([1]; olive oil, oil or lipid)?
A: 35 ± 0.6 µg/mL

Q: What about the solubility at 24 h ([1]; peceol (oil), oil or lipid) of the same molecule?
A: 900 ± 500 µg/mL

Q: And the solubility at 24 h ([1]; soybean oil, oil or lipid)?
A: 64 ± 49.3 µg/mL

Q: And the solubility at 24 h ([1]; triacetin (oil), oil or lipid)?
A: 113 ± 62.5 µg/mL

Q: And the “Penetration of sorafenib across the monolayer, apical to basolateral” value (Caco-2 cells monolayer)?
A: absolutely no penetration
